“Also recorded” adds a separate entry of the source.
Columns and labels:
α-glucosidase [1] = biological target: T1, α-glucosidase (Saccharomyces cerevisiae, UniProt P53341); conditions: read-out: α-glucosidase IC50; Fig. 1; cited from earlier work
α-glucosidase [2] = biological target: T1, α-glucosidase; conditions: kinetic studies; cited from earlier work
[3] = biological target: α-Glucosidase (derived from Saccharomyces cerevisiae; EC3.2.1.20) (Saccharomyces cerevisiae, UniProt P53341); test: In vitro α-glucosidase inhibitory study; type: biochemical
[4] = cited from earlier work
α-glucosidase [5] = biological target: T1, α-glucosidase; test: Kinetic studies of α-glucosidase; type: biochemical
α-glucosidase [6] = biological target: T1, α-glucosidase; test: Fluorescence spectroscopy measurements; type: binding; conditions: 0–500 nM, excitation 280 nm, phosphate buffer pH 6.8
Procedure, shortened: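 Fixed amount of yeast α-glucosidase in 3.0 ml with test compound at 0–500 nM, equilibrated 10 min. Steady-state emission spectra recorded 300–500 nm with excitation at 280 nm in a 1.0 cm quartz cell. Buffer-only spectra without enzyme subtracted as background.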

α-glucosidase [7] = biological target: T1, α-glucosidase; test: Thermodynamic analysis of the binding of compound 8g to α-glucosidase
Procedure, shortened: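 Fluorescence intensity of yeast α-glucosidase at 340 nm followed over 298–338 K, with or without test compound (pH 6.8), under a two-state N↔U model. Denatured fraction, apparent K and ΔG° = −RT ln K were calculated, then fitted to the integrated Gibbs–Helmholtz equation (ΔCp 11.6 kJ/mol K). This gave Tm (half-denatured), ΔH°m and ΔS°m, with ΔH = TmΔS.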

male Wistar rats = test: In vivo hypoglycemic activity assay; set-up: species or system rat; conditions: for blood glucose effect (area under curve) vs negative control: sucrose 7.5 g/kg, one-way ANOVA
Procedure, shortened: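 Sucrose 7.5 g/kg was given 30 min later. Tail-vein glucose measured by glucometer at 0, 30, 45, 60 and 120 min. Area under curve compared by one-way ANOVA; mean ± SD.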

normal cell lines = conditions: cited from earlier work

T1 sequence (P53341 whole entry): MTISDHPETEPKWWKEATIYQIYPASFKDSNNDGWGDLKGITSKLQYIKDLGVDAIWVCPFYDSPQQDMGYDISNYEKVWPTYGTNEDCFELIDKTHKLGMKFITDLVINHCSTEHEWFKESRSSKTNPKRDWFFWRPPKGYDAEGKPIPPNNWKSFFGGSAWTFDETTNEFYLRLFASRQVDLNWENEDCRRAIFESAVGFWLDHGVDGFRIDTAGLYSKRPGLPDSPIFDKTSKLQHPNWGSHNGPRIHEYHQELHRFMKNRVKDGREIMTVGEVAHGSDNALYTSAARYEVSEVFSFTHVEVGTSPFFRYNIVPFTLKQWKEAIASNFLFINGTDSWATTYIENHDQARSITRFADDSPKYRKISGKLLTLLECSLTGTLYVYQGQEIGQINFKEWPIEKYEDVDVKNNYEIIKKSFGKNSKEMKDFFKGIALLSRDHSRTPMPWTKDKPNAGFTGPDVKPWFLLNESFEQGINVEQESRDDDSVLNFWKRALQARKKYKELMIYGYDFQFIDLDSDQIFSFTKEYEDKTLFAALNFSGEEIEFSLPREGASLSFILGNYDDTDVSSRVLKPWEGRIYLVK
Sequence of α-Glucosidase (derived from Saccharomyces cerevisiae; EC3.2.1.20) (P53341 whole entry): as above

For `O=C(Cn1c(-c2ccc(Cl)cc2)nc2ccccc2c1=O)NN=Cc1cn(-c2ccccc2)nc1-c1ccc(Br)cc1` [E, N’-((3-(4-bromophenyl)−1-phenyl-1H-pyrazol-4-yl)methylene)−2-(2-(4-chlorophenyl)−4-oxoquinazolin-3(4H)-yl)acetohydrazide], the IC50 (α-glucosidase [1]) is listed as 60.5 µM and the “mechanism of α-glucosidase inhibition” value (α-glucosidase [2]) is listed as “competitive mechanism”.

For `COc1ccc(-c2cc(C(=O)NN=CC(O)C(O)C(O)C(O)CO)n[nH]2)cc1` (stereo not drawn) [Compound 8l, 5-(4-Methoxyphenyl)-N’-(2,3,4,5,6-pentahydroxyhexylidene)−1H-pyrazole-3-carbohydrazide], the IC50 [3] was 2.3 µM.

In the case of `O=C(NN=CC(O)C(O)C(O)C(O)CO)c1cc(-c2ccc(Br)cc2)[nH]n1` (stereo not drawn) [Compound 8f, 5-(4-Bromophenyl)-N’-(2,3,4,5,6-pentahydroxyhexylidene)−1H-pyrazole-3-carbohydrazide], the IC50 [3] is reported as 35.2 ± 0.5 µM.

In the case of `Cc1cccc(-c2cc(C(=O)NN=CC(O)C(O)C(O)C(O)CO)n[nH]2)c1` (stereo not drawn) [Compound 8i, N’-(2,3,4,5,6-Pentahydroxyhexylidene)−5-(m-tolyl)−1H-pyrazole-3-carbohydrazide], the IC50 [3] is reported as 12.1 ± 0.5 µM.

`COc1ccc(-c2cc(C(=O)NN=CC(O)C(O)C(O)C(O)CO)n[nH]2)cc1OC` (stereo not drawn) [Compound 8m, 5-(3,4-Dimethoxyphenyl)-N’-(2,3,4,5,6-pentahydroxyhexylidene)−1H-pyrazole-3-carbohydrazide] showed an IC50 [3] of 438.6 ± 0.1 µM.

In the case of `O=C(NN=CC(O)C(O)C(O)C(O)CO)c1cc(-c2ccc(Cl)cc2)[nH]n1` (stereo not drawn) [Compound 8e, 5-(4-Chlorophenyl)-N’-(2,3,4,5,6-pentahydroxyhexylidene)−1H-pyrazole-3-carbohydrazide], the IC50 [3] is reported as 1 µM.

With `O=C(NN=CC(O)C(O)C(O)C(O)CO)c1cc(-c2ccccc2F)[nH]n1` (stereo not drawn) [Compound 8b, 5-(2-Fluorophenyl)-N’-(2,3,4,5,6-pentahydroxyhexylidene)−1H-pyrazole-3-carbohydrazide] the IC50 [3] was 53.9 ± 1.2 µM.

Work on `Cc1ccc(-c2cc(C(=O)NN=CC(O)C(O)C(O)C(O)CO)n[nH]2)cc1` (stereo not drawn) [Compound 8j, N’-(2,3,4,5,6-Pentahydroxyhexylidene)−5-(p-tolyl)−1H-pyrazole-3-carbohydrazide] yielded an IC50 [3] of 36.4 ± 0.2 µM.

With `O=C(NN=CC(O)C(O)C(O)C(O)CO)c1cc(-c2ccccc2)[nH]n1` (stereo not drawn) [Compound 8a, N’-(2,3,4,5,6-Pentahydroxyhexylidene)−5-phenyl-1H-pyrazole-3-carbohydrazide] the IC50 [3] was 1.2 µM.

For `O=C(NNC1OC(CO)C(O)C(O)C1O)c1cc(-c2ccccc2)on1` (stereo not drawn) [H, 5-phenyl-N’-(3,4,5-trihydroxy-6-(hydroxymethyl)tetrahydro-2H-pyran-2-yl)isoxazole-3-carbohydrazide], the IC50 (α-glucosidase [1]) is given as 292 µM.

For `COc1ccc(/C=C/c2cc(O)cc(OC3OC(CO)C(O)C(O)C3O)c2)cc1O` (stereo not drawn) [F, 2-(3-hydroxy-5-((E)−3-hydroxy-4-methoxystyryl)phenoxy)−6-(hydroxymethyl)tetrahydro-2H-pyran-3,4,5-triol], the bioavailability [4] is listed as “very low” and the toxic effects [4] is listed as “no toxic effects”.

`O=C(NN=CC(O)C(O)C(O)C(O)CO)c1cc(-c2ccccc2Cl)[nH]n1` (stereo not drawn) [Compound 8c, 5-(2-Chlorophenyl)-N’-(2,3,4,5,6-pentahydroxyhexylidene)−1H-pyrazole-3-carbohydrazide] gave an IC50 [3] of 4.2 ± 0.1 µM.

For `O=C(NN=CC(O)C(O)C(O)C(O)CO)c1cc(-c2ccc(Cl)cc2Cl)[nH]n1` (stereo not drawn) [Compound 8g, 5-(2,4-Dichlorophenyl)-N’-(2,3,4,5,6-pentahydroxyhexylidene)−1H-pyrazole-3-carbohydrazide], the IC50 [3] was 0.5 µM, the “inhibition of α-glucosidase, times more potently than acarbose” value ([3]; relative to acarbose) was 1500 times and the Ki (α-glucosidase [5]) was 0.46 µM. For the same compound, the type of inhibition (α-glucosidase [5]; Lineweaver-Burk plot: Km increased, Vmax unchanged) was “competitive manner; also recorded: competitive inhibitor”, the “fluorescence intensity of α-glucosidase” value (α-glucosidase [6]) was “increased intensity” and the “shift in the emission wavelength (λmax 340 nm)” value (α-glucosidase [6]) was “did not show significant shift”. For the same compound, the “Tm of α-glucosidase” value (α-glucosidase [7]; 60 nM compound) was 314 K, the “ΔSm° of α-glucosidase denaturation” value (α-glucosidase [7]; 60 nM compound) was 328.6 J mol^−1 K^−1 and the “Tm of α-glucosidase” value (α-glucosidase [7]; 250 nM compound) was 309 K. For the same compound, the “ΔSm° of α-glucosidase denaturation” value (α-glucosidase [7]; 250 nM compound) was 466.9 J mol^−1 K^−1, the “Tm of α-glucosidase” value (α-glucosidase [7]; 500 nM compound) was 304 K and the “ΔHm° of α-glucosidase denaturation” value (α-glucosidase [7]; 500 nM compound) was 37.55 kcal/mol. For the same compound, the “ΔSm° of α-glucosidase denaturation” value (α-glucosidase [7]; 500 nM compound) was 516.4 J mol^−1 K^−1, the “blood sugar levels in rats” value (male Wistar rats; doses comparable to acarbose) was “capable of lowering blood sugar levels; also recorded: effectively reduced” and the “blood glucose effect (area under curve) vs negative control” value (male Wistar rats; rat, oral 2.5 mg/kg) was “did not significantly differ”. The “blood glucose effect (area under curve) vs negative control” value (male Wistar rats; rat, oral 5 mg/kg, p-value < 0.05) was “significantly different”, the “blood glucose effect (area under curve) vs negative control” value (male Wistar rats; rat, oral 10 mg/kg, p-value < 0.05) was “significantly different” and the “effectiveness of 5 and 10 mg/kg doses vs each other and vs acarbose (5 mg/kg)” value (male Wistar rats; rat, oral, sucrose tolerance test) was “did not significantly differ”.

In the case of `O=C(NN=CC(O)C(O)C(O)C(O)CO)c1cc(-c2ccc([N+](=O)[O-])cc2)[nH]n1` (stereo not drawn) [Compound 8h, 5-(4-Nitrophenyl)-N’-(2,3,4,5,6-pentahydroxyhexylidene)−1H-pyrazole-3-carbohydrazide], the IC50 [3] is reported as 80.5 ± 0.7 µM.

Compound `O=C(NN=CC(O)C(O)C(O)C(O)CO)c1cc(-c2ccc(F)cc2)[nH]n1` (stereo not drawn) [Compound 8d, 5-(4-Fluorophenyl)-N’-(2,3,4,5,6-pentahydroxyhexylidene)−1H-pyrazole-3-carbohydrazide] has an IC50 [3] of 60.6 ± 1 µM.

For `O=C(NN=Cc1cn(-c2ccccc2)nc1-c1ccc([N+](=O)[O-])cc1)c1cc2ccccc2o1` [B, N’-((3-(4-nitrophenyl)−1-phenyl-1H-pyrazol-4-yl)methylene)benzofuran-2-carbohydrazide], the “cytotoxicity to normal cell lines” value (normal cell lines) is listed as “non-toxic”.

With `COc1cccc(-c2cc(C(=O)NN=CC(O)C(O)C(O)C(O)CO)n[nH]2)c1` (stereo not drawn) [Compound 8k, 5-(3-Methoxyphenyl)-N’-(2,3,4,5,6-pentahydroxyhexylidene)−1H-pyrazole-3-carbohydrazide] the IC50 [3] was 2.3 µM.

Source: article PMC11929827 (Scientific Reports, 2025)
